Source: paper PMC8059355 (ACS infectious diseases, 2020)
“Also recorded” adds a separate entry of the source. Read-outs that look alike come from different tables or passages of the source.

What was measured:
[1] = system: L. amazonensis axenic amastigotes; assay type: cell-based, Leishmania amazonensis; conditions: for EC50: Leishmania amazonensis, 72 h, read-out: EC50 ± SE
[2] = system: L. amazonensis promastigotes and amastigotes; assay: microscopy of cell division in L. amazonensis promastigotes and amastigotes; assay type: cell-based, Leishmania amazonensis; conditions: 48 h at the EC50 72h concentration; for increase in parasites in mid-cell division, promastigotes: compared to DMSO control
[3] = system: L. amazonensis promastigotes; assay: microscopy of promastigote morphology; assay type: cell-based, Leishmania amazonensis; conditions: compared to DMSO control; for increase in pear-shaped promastigotes: 48 h at the EC50 72h; for increase in flagella length: promastigotes, 24 h at the EC50 72h
[4] = system: L. amazonensis promastigotes; assay: alamarBlue assay, L. amazonensis promastigotes; assay type: cell-based, Leishmania amazonensis; conditions: read-out: Promastigote EC50 ± SE, 72 h
[5] = system: purified L. tarentolae tubulin; assay: chemical cross-linking with SW22 probe and competition, fluorescent tubulin band; assay type: binding, Leishmania tarentolae; conditions: for competition with SW22 probe for tubulin, fluorescent band: fully purified tubulin, competitor at 100-fold excess
[6] = system: L. amazonensis intracellular amastigotes; assay type: cell-based, Leishmania amazonensis; conditions: read-out: intracellular amastigotes, EC50 ± SE
[7] = system: L. donovani axenic amastigotes; assay: alamarBlue assay, L. donovani axenic amastigotes; assay type: cell-based, Leishmania donovani; conditions: read-out: L. donovani axenic amastigotes, EC50 ± SE, 72 h
Procedure, shortened: (§1)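 Axenic amastigotes were exposed to a compound dilution series and growth was measured with 10% alamarBlue, fluorescence at 530 nm excitation and 570 nm emission. Each plate held three technical replicates, with at least three biological repeats. Percent growth relative to untreated control was plotted against log10 concentration. EC50 per repeat was fitted by sigmoidal variable-slope nonlinear regression and reported as mean ± SE.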

[8] = system: purified L. tarentolae tubulin; assay: turbidity tubulin polymerization assay, purified L. tarentolae tubulin; assay type: biochemical, Leishmania tarentolae; conditions: read-out: L. tarentolae tubulin polymerization EC50 (estimated); 3 mg/mL tubulin, A340, 30 °C
[9] = system: L. amazonensis axenic amastigotes; assay type: cell-based, Leishmania amazonensis; conditions: 24 h at the EC50 72h, densitometry of Western blots
L. amazonensis = assay: paclitaxel EC50 72h for La; assay type: cell-based; conditions: Leishmania amazonensis, read-out: EC50 72h for La
[10] = system: blood-stage P. falciparum; assay: Malaria SYBR green I fluorescence; assay type: cell-based, Plasmodium falciparum; conditions: read-out: P. falciparum EC50 ± SE, 3D7, MSF assay
[11] = system: L. tarentolae axenic amastigotes; assay: alamarBlue assay, L. tarentolae axenic amastigotes; assay type: cell-based, Leishmania tarentolae; conditions: read-out: L. tarentolae axenic amastigotes EC50 ± SE
Procedure, shortened: as §1

[12] = system: blood-stage Trypanosoma brucei; assay: CellTiter-Glo luminescent assay, T. brucei; assay type: cell-based; conditions: read-out: T. brucei EC50 ± SE
Neospora caninum = conditions: read-out: Neospora caninum EC50; cited from earlier work
Cryptosporidium parvum = conditions: read-out: Cryptosporidium parvum EC50; cited from earlier work
[13] = system: Entamoeba histolytica trophozoite; conditions: cited from earlier work
[14] = L. amazonensis intracellular amastigotes in RAW 264.7 cells, 72 h, luciferase

**Q.** Which results are given for `CCCCCCCCCCCCCCCCOP(=O)([O-])OCC[N+](C)(C)C` [miltefosine]?
**A.** EC50 [1]: 1200 ± 280 nM; effect on L. amazonensis cell division [2]: did not affect L. amazonensis cell division; increase in pear-shaped promastigotes [3]: did not affect; increase in flagella length [3]: did not affect

**Q.** Which results are given for `CSc1ccccc1C(=O)Oc1cc(C)nc(-n2nc(C)cc2N)n1` [SW10]?
**A.** antileishmanial activity (in words) ([1]; L. amazonensis): essentially inactive; also recorded: nearly inactive; EC50 [4]: > 50000 nM; dimming of the fluorescent tubulin band in presence of competitor ([5]; L. tarentolae tubulin still including some additional proteins, SW22 probe): No apparent dimming; competition with SW22 probe for tubulin, fluorescent band [5]: no apparent competition; CC50 (RAW 264.7 cells): > 10000 nM

**Q.** With `CCc1c(C)nc(-n2nc(C)cc2NC(=O)c2ccc(F)c(Cl)c2)[nH]c1=O` [SW41] as the compound, how does the EC50 [6, 14] read?
**A.** The EC50 was 220 ± 13 nM.

**Q.** And the EC50 [7]?
**A.** Its EC50 is 310 ± 38 nM.

**Q.** What about the EC50 [4] of the same compound?
**A.** Its EC50 is 780 ± 29 nM.

**Q.** What about the CC50 (RAW 264.7 cells) of the same compound?
**A.** Its CC50 is 2400 ± 100 nM.

**Q.** Which EC50 [6, 14] does the source give for `N#Cc1nc(-c2ccccc2)oc1S(=O)(=O)c1ccc(Cl)cc1` [MMV676412] here?
**A.** The EC50 was over 2000 nM.

**Q.** For `CC(=O)Oc1ccccc1C(=O)Nc1ncc([N+](=O)[O-])s1` [nitazoxanide], which EC50 [1] is on record?
**A.** Its EC50 is 590 ± 100 nM.

**Q.** Which EC50 [1] does the source give for `CC(C)(C)[C@H]1CC[C@H](CC2=C(O)C(=O)c3ccccc3C2=O)CC1` [buparvaquone] here?
**A.** Its EC50 is 12 ± 1.1 nM.

**Q.** For `C[C@@H]1[C@H](O)[C@@H](C)/C=C/C=C/C=C/C=C/C=C/C=C/C=C/[C@H](O[C@@H]2O[C@H](C)[C@@H](O)[C@H](N)[C@@H]2O)C[C@@H]2O[C@](O)(C[C@@H](O)C[C@@H](O)[C@H](O)CC[C@@H](O)C[C@@H](O)CC(=O)O[C@H]1C)C[C@H](O)[C@H]2C(=O)O` [amphotericin B, reference compound], which EC50 [1] is on record?
**A.** The EC50 was 53 ± 4.4 nM.

**Q.** And the EC50 ([6]; Leishmania amazonensis, RAW264.7, 72 h)?
**A.** The EC50 was 65 ± 26 nM.

**Q.** Which EC50 [8] does the source give for `CC(=O)O[C@H]1C(=O)[C@@]2(C)[C@H]([C@H](OC(=O)c3ccccc3)[C@]3(O)C[C@H](OC(=O)[C@H](O)[C@@H](NC(=O)c4ccccc4)c4ccccc4)C(C)=C1C3(C)C)[C@]1(OC(C)=O)CO[C@@H]1C[C@@H]2O` [paclitaxel] here?
**A.** Its EC50 is 1300 ± 100 nM.

**Q.** What about the “increase in parasites in mid-cell division, promastigotes” value [2] of the same compound?
**A.** Its value is ~ 2 fold.

**Q.** What about the “increase in pear-shaped promastigotes” value [3] of the same compound?
**A.** The value was 2 fold.

**Q.** What about the “increase in flagella length” value [3] of the same compound?
**A.** Its value is ~ 1.5 fold.

**Q.** And the “proportion of cellular polymeric tubulin” value [9]?
**A.** Its value is “significantly increased”.

**Q.** And the EC50 (L. amazonensis)?
**A.** The EC50 was 760 ± 8.3 nM.

**Q.** With `C[C@]1(COc2ccc(N3CCC(Oc4ccc(OC(F)(F)F)cc4)CC3)cc2)Cn2cc([N+](=O)[O-])nc2O1` [delamanid] as the compound, how does the EC50 [1] read?
**A.** Its EC50 is 31 ± 3.5 nM.

**Q.** Which EC50 [6, 14] does the source give for `CCc1c(C)nc(-n2nc(C)cc2NC(=O)c2ccccc2SC)[nH]c1=O` [MMV676477] here?
**A.** The EC50 was 500 ± 20 nM.

**Q.** And the EC50 [7]?
**A.** The EC50 was 1300 ± 210 nM.

**Q.** What about the EC50 [10] of the same compound?
**A.** Its EC50 is 420 ± 19 nM.

**Q.** What about the EC50 [11] of the same compound?
**A.** Its EC50 is 11 ± 1.3 nM.

**Q.** And the EC50 [12]?
**A.** The EC50 was 190 ± 8.7 nM.

**Q.** What about the EC50 [4] of the same compound?
**A.** The EC50 was 2400 ± 35 nM.

**Q.** And the EC50 [8]?
**A.** The EC50 was 500 ± 100 nM.

**Q.** What about the “increase in parasites in mid-cell division, promastigotes” value [2] of the same compound?
**A.** Its value is ~ 2 fold.

**Q.** What about the “increase in pear-shaped promastigotes” value [3] of the same compound?
**A.** The value was 2 fold.

**Q.** And the “increase in flagella length” value [3]?
**A.** Its value is ~ 1.5 fold.

**Q.** And the “proportion of cellular polymeric tubulin” value [9]?
**A.** The value was “significantly increased”.

**Q.** And the “competition with SW22 probe for tubulin, fluorescent band” value [5]?
**A.** The value was “significantly dimmer”.

**Q.** What about the CC50 (RAW 264.7 cells) of the same compound?
**A.** Its CC50 is 2200 ± 410 nM.

**Q.** And the EC50 (Neospora caninum)?
**A.** Its EC50 is 13 nM.

**Q.** What about the EC50 (Cryptosporidium parvum) of the same compound?
**A.** Its EC50 is 220 nM.

**Q.** What about the “Entamoeba histolytica trophozoite proliferation at 10 μM” value [13] of the same compound?
**A.** Its value is 56%.

**Q.** Which EC50 [4] does the source give for `C#CCOc1ccc(C(=O)c2ccc(C(=O)Nc3cc(C)nn3-c3nc(C)c(CC)c(=O)[nH]3)cc2)cc1` [SW22, N-(1-(5-ethyl-4-methyl-6-oxo-1,6-dihydropyrimidin-2-yl)-3-methyl-1H-pyra-zol-5-yl)-4-(4-(prop-2-yn-1-yloxy)benzoyl) benzamide] here?
**A.** The EC50 was 6700 ± 53 nM.

**Q.** What about the CC50 (RAW 264.7 cells) of the same compound?
**A.** Its CC50 is 1300 ± 42 nM.
